The source made the active and inactive calls. The calls are words filed in the database; no cut-off is given here.

The values that follow come from ChEMBL document CHEMBL5653631, “A Potent and Selective ULK1 Inhibitor Suppresses Autophagy and Sensitizes Cancer Cells to Nutrient Stress” (iScience, 2018).

The subject of assay [1] is U2OS. The experiment in a line: Inhibition of autophagy in human U2OS cells expressing […] at 100 nM incubated for 2.5 hrs by Fluorescent microscopy based analysis. The assay is classed as functional, cell-based. The procedure, abridged: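 U2OS cells stably expressing EGFP-DFCP1 treated 2.5 hr with vehicle or 100 nM AZD8055, with or without 5 μM inhibitor; imaged live by fluorescence microscopy; DFCP1-positive objects per cell counted in 20–25 cells per condition; mean ± SEM, two-tailed unpaired t test.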

Assay [2] relates to U2OS. The experiment in a line: Inhibition of autophagy in human U2OS cells expressing […] assessed as DFCP1-positive puncta formation by measuring fold change at 100 nM incubated for 2.5 hrs by Fluorescent microscopy based analysis. In kind it is functional. Summed up: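 U2OS cells stably expressing EGFP-DFCP1 (omegasome marker) were treated 2.5 hr with vehicle or 100 nM AZD8055 (mTOR inhibitor used to induce autophagy), with or without 5 μM inhibitor, and imaged live by fluorescence microscopy. DFCP1-positive objects per cell were counted in 20–25 cells per condition and reported as mean ± SEM, with two-tailed unpaired t test.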

Assay [3] deals with U2OS. As to the kind of experiment: Inhibition of autophagy in human U2OS cells assessed as ATG12-positive puncta formation at 100 nM incubated for 2.5 hrs by Fluorescent microscopy based analysis. In kind it is functional, cell-based. The procedure, abridged: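 U2OS cells treated 2.5 hr with vehicle or 100 nM AZD8055, with or without 5 μM inhibitor; fixed and immunostained for endogenous ATG12; ATG12-positive puncta (phagophores) assessed by fluorescence microscopy.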

The test system of assay [4] is U2OS. The experiment in a line: Inhibition of autophagy in human U2OS cells assessed as BafA1-induced LC3B-II accumulation by measuring fold change at 100 nM […] by immunoblotting analysis. The assay is classed as functional. As to conditions: time 4 hrs. (Immunoblotting shows a protein as a band on a membrane.)

For the compound `COc1ccc(-c2ccc3c(N4CCOC[C@@H]4C)nc(N4CCOC[C@@H]4C)nc3n2)cc1CO` [AZD-8055], the inhibition entry in the assay on U2OS [1] and with U2OS [3] was “Active” each time. Besides, the “fold change (FC)” value with U2OS [2] was 3; in the assay on U2OS [4], 2.
